Results taken from ChEMBL document CHEMBL2375290, “Nonclassical antifolates, part 3: synthesis, biological evaluation and molecular modeling study of some new 2-heteroarylthio-quinazolin-4-ones” (Eur J Med Chem, 2013).
Values after ≈ are worked out from the molar mass of the structure shown.

Columns and labels:
Dihydrofolate reductase = biological target: T1, Dihydrofolate reductase (Bos taurus, UniProt P00376); assay: Inhibition of bovine DHFR after 2 mins by spectrophotometry
T1 sequence (P00376 whole entry): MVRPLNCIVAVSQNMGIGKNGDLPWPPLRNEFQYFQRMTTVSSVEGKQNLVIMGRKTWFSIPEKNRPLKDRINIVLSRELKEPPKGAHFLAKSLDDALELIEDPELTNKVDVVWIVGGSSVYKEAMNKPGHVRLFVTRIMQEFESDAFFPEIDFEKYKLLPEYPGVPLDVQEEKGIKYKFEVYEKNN

RPMI-8226 = assay: Cytotoxicity against human RPMI8226 cells at 10 uM after 48 hrs by coulter counter analysis; type: functional; conditions: RPMI-8226, 48 h, read-out: GI
T47D = assay: Cytotoxicity against human T47D cells at 10 uM after 48 hrs by coulter counter analysis; type: functional; conditions: read-out: GI
Micrococcus luteus = assay: Antimicrobial activity against Micrococcus luteus at 200 ug after 24 hrs by agar disc diffusion method; type: functional; conditions: read-out: DIZ
UACC-62 = assay: Cytotoxicity against human UACC62 cells at 10 uM after 48 hrs by coulter counter analysis; type: functional; conditions: UACC-62, 48 h, read-out: GI
SK-MEL-5 = assay: Cytotoxicity against human SK-MEL-5 cells at 10 uM after 48 hrs by coulter counter analysis; type: functional; conditions: SK-MEL-5, 48 h, read-out: GI
NCI-H23 = assay: Cytotoxicity against human NCI-H23 cells at 10 uM after 48 hrs by coulter counter analysis; type: functional; conditions: NCI-H23, 48 h, read-out: GI
SN12C = assay: Cytotoxicity against human SN12C cells at 10 uM after 48 hrs by coulter counter analysis; type: functional; conditions: read-out: GI
HL-60(TB) = assay: Cytotoxicity against human HL-60(TB) cells at 10 uM after 48 hrs by coulter counter analysis; type: functional; conditions: HL-60, 48 h, read-out: GI
Hs-578T = assay: Cytotoxicity against human Hs578T cells at 10 uM after 48 hrs by coulter counter analysis; type: functional; conditions: read-out: GI
MDA-MB-231 = assay: Cytotoxicity against human MDA-MB-231 cells at 10 uM after 48 hrs by coulter counter analysis; type: functional; conditions: MDA-MB-231, 48 h, read-out: GI
A549 = assay: Cytotoxicity against human A549/ATCC cells at 10 uM after 48 hrs by coulter counter analysis; type: functional; conditions: A549, 48 h, read-out: GI
Staphylococcus aureus = assay: Antimicrobial activity against Staphylococcus aureus at 200 ug after 24 hrs by agar disc diffusion method; type: functional; conditions: read-out: DIZ
CCRF-CEM = assay: Cytotoxicity against human CCRF-CEM cells at 10 uM after 48 hrs by coulter counter analysis; type: functional; conditions: read-out: GI
Escherichia coli = assay: Antimicrobial activity against Escherichia coli at 200 ug after 24 hrs by agar disc diffusion method; type: functional; conditions: read-out: DIZ
IGROV-1 = assay: Cytotoxicity against human IGROV1 cells at 10 uM after 48 hrs by coulter counter analysis; type: functional; conditions: IGROV-1, 48 h, read-out: GI
CAKI-1 = assay: Cytotoxicity against human Caki1 cells at 10 uM after 48 hrs by coulter counter analysis; type: functional; conditions: CAKI-1, 48 h, read-out: GI
A498 = assay: Cytotoxicity against human A498 cells at 10 uM after 48 hrs by coulter counter analysis; type: functional; conditions: A498, 48 h, read-out: GI
UO-31 = assay: Cytotoxicity against human UO31 cells at 10 uM after 48 hrs by coulter counter analysis; type: functional; conditions: UO-31, 48 h, read-out: GI
NCI-H226 = assay: Cytotoxicity against human NCI-H226 cells at 10 uM after 48 hrs by coulter counter analysis; type: functional; conditions: NCI-H226, 48 h, read-out: GI
[1] = Cytotoxicity against human NCI-ADR-RES cells at 10 uM after 48 hrs by coulter counter analysis; type: functional; conditions: read-out: GI
MDA-MB-435 = assay: Cytotoxicity against human MDA-MB-435 cells at 10 uM after 48 hrs by coulter counter analysis; type: functional; conditions: MDA-MB-435, 48 h, read-out: GI
SF-295 = assay: Cytotoxicity against human SF295 cells at 10 uM after 48 hrs by coulter counter analysis; type: functional; conditions: SF-295, 48 h, read-out: GI
SNB-19 = assay: Cytotoxicity against human SNB19 cells at 10 uM after 48 hrs by coulter counter analysis; type: functional; conditions: SNB-19, 48 h, read-out: GI
LOX IMVI = assay: Cytotoxicity against human LOXIMVI cells at 10 uM after 48 hrs by coulter counter analysis; type: functional; conditions: read-out: GI
MOLT-4 = assay: Cytotoxicity against human MOLT4 cells at 10 uM after 48 hrs by coulter counter analysis; type: functional; conditions: MOLT-4, 48 h, read-out: GI
Bacillus subtilis [2] = assay: Antimicrobial activity against Bacillus subtilis at 200 ug after 24 hrs by agar disc diffusion method; type: functional; conditions: read-out: DIZ
[3] = Cytotoxicity against human EKVX cells at 10 uM after 48 hrs by coulter counter analysis; type: functional; conditions: read-out: GI
RXF 393 = assay: Cytotoxicity against human RXF393 cells at 10 uM after 48 hrs by coulter counter analysis; type: functional; conditions: RXF 393, 48 h, read-out: GI
SR = assay: Cytotoxicity against human SR cells at 10 uM after 48 hrs by coulter counter analysis; type: functional; conditions: read-out: GI
MCF7 = assay: Cytotoxicity against human MCF7 cells at 10 uM after 48 hrs by coulter counter analysis; type: functional; conditions: MCF7, 48 h, read-out: GI
SNB-75 = assay: Cytotoxicity against human SNB75 cells at 10 uM after 48 hrs by coulter counter analysis; type: functional; conditions: SNB-75, 48 h, read-out: GI
OVCAR-4 = assay: Cytotoxicity against human OVCAR4 cells at 10 uM after 48 hrs by coulter counter analysis; type: functional; conditions: OVCAR-4, 48 h, read-out: GI
NCI-H522 = assay: Cytotoxicity against human NCI-H522 cells at 10 uM after 48 hrs by coulter counter analysis; type: functional; conditions: NCI-H522, 48 h, read-out: GI
Malme-3M = assay: Cytotoxicity against human MALME-3M cells at 10 uM after 48 hrs by coulter counter analysis; type: functional; conditions: read-out: GI
Pseudomonas aeruginosa = assay: Antimicrobial activity against Pseudomonas aeruginosa at 200 ug after 24 hrs by agar disc diffusion method; type: functional; conditions: read-out: DIZ
PC-3 = assay: Cytotoxicity against human PC3 cells at 10 uM after 48 hrs by coulter counter analysis; type: functional; conditions: PC-3, 48 h, read-out: GI
Bacillus subtilis [4] = assay: Antimicrobial activity against Bacillus subtilis after 24 hrs by micro-dilution susceptibility method; type: functional
Method in brief: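 Broth microdilution in Müller-Hinton broth against S. aureus IFO 3060, B. subtilis IFO 3007, E. coli IFO 3301 and P. aeruginosa IFO 3448. These are the same standard strains used in the disc-diffusion primary screen. Compounds were solubilized in DMSO. MIC recorded as the minimal inhibitory concentration.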

Question: For Cc1ccc2nc(Sc3ncccc3C(=O)O)n(Cc3ccccc3)c(=O)c2c1, which IC50 (Dihydrofolate reductase) is on record?
Answer: 10 µM

Question: What about the inhibition of growth at 10 µM (RPMI-8226) of the same molecule?
Answer: 25.8%

Question: What about the inhibition of growth at 10 µM (T47D) of the same molecule?
Answer: < 10%

Question: And the zone of inhibition at 200 µg/disc (Micrococcus luteus)?
Answer: 12 mm

Question: What about the inhibition of growth at 10 µM (UACC-62) of the same molecule?
Answer: 30.4%

Question: And the inhibition of growth at 10 µM (SK-MEL-5)?
Answer: 14.4%

Question: What about the inhibition of growth at 10 µM (NCI-H23) of the same molecule?
Answer: < 10%

Question: What about the inhibition of growth at 10 µM (SN12C) of the same molecule?
Answer: 11.2%

Question: What about the inhibition of growth at 10 µM (HL-60(TB)) of the same molecule?
Answer: < 10%

Question: And the inhibition of growth at 10 µM (Hs-578T)?
Answer: 12.5%

Question: What about the inhibition of growth at 10 µM (MDA-MB-231) of the same molecule?
Answer: 30.5%

Question: What about the inhibition of growth at 10 µM (A549) of the same molecule?
Answer: < 10%

Question: And the zone of inhibition at 200 µg/disc (Staphylococcus aureus)?
Answer: 15 mm

Question: And the inhibition of growth at 10 µM (CCRF-CEM)?
Answer: 16.5%

Question: What about the zone of inhibition at 200 µg/disc (Escherichia coli) of the same molecule?
Answer: 8 mm

Question: And the inhibition of growth at 10 µM (IGROV-1)?
Answer: 16.3%

Question: What about the inhibition of growth at 10 µM (CAKI-1) of the same molecule?
Answer: 41.2%

Question: And the inhibition of growth at 10 µM (A498)?
Answer: 11.4%

Question: What about the inhibition of growth at 10 µM (UO-31) of the same molecule?
Answer: 20.6%

Question: What about the inhibition of growth at 10 µM (NCI-H226) of the same molecule?
Answer: 21.2%

Question: What about the inhibition of growth at 10 µM [1] of the same molecule?
Answer: 12.7%

Question: And the inhibition of growth at 10 µM (MDA-MB-435)?
Answer: 21.8%

Question: What about the inhibition of growth at 10 µM (SF-295) of the same molecule?
Answer: 14.2%

Question: And the inhibition of growth at 10 µM (SNB-19)?
Answer: 14.2%

Question: And the inhibition of growth at 10 µM (LOX IMVI)?
Answer: 13.8%

Question: And the inhibition of growth at 10 µM (MOLT-4)?
Answer: 15.3%

Question: And the zone of inhibition at 200 µg/disc (Bacillus subtilis [2])?
Answer: 16 mm

Question: What about the inhibition of growth at 10 µM [3] of the same molecule?
Answer: 26.6%

Question: What about the inhibition of growth at 10 µM (RXF 393) of the same molecule?
Answer: 21.5%

Question: And the inhibition of growth at 10 µM (SR)?
Answer: 14.4%

Question: And the inhibition of growth at 10 µM (MCF7)?
Answer: 16.6%

Question: And the inhibition of growth at 10 µM (SNB-75)?
Answer: 30%

Question: And the inhibition of growth at 10 µM (OVCAR-4)?
Answer: 16.2%

Question: What about the inhibition of growth at 10 µM (NCI-H522) of the same molecule?
Answer: 24.4%

Question: What about the inhibition of growth at 10 µM (Malme-3M) of the same molecule?
Answer: < 10%

Question: And the zone of inhibition at 200 µg/disc (Pseudomonas aeruginosa)?
Answer: 8 mm

Question: What about the inhibition of growth at 10 µM (PC-3) of the same molecule?
Answer: 32.8%

Question: For CCOC(=O)c1nc(N)sc1Sc1nc2ccc(Cl)cc2c(=O)n1-c1ccccc1, which IC50 (Dihydrofolate reductase) is on record?
Answer: 3 µM

Question: What about the zone of inhibition at 200 µg/disc (Micrococcus luteus) of the same molecule?
Answer: 8 mm

Question: What about the zone of inhibition at 200 µg/disc (Staphylococcus aureus) of the same molecule?
Answer: 8 mm

Question: And the zone of inhibition at 200 µg/disc (Escherichia coli)?
Answer: 8 mm

Question: What about the zone of inhibition at 200 µg/disc (Bacillus subtilis [2]) of the same molecule?
Answer: 8 mm

Question: What about the zone of inhibition at 200 µg/disc (Pseudomonas aeruginosa) of the same molecule?
Answer: 8 mm

Question: With Cc1ccc2nc(Sc3cc([N+](=O)[O-])ccc3C(=O)O)n(Cc3ccccc3)c(=O)c2c1 as the molecule, how does the IC50 (Dihydrofolate reductase) read?
Answer: 12 µM

Question: And the zone of inhibition at 200 µg/disc (Micrococcus luteus)?
Answer: 8 mm

Question: What about the zone of inhibition at 200 µg/disc (Staphylococcus aureus) of the same molecule?
Answer: 8 mm

Question: And the zone of inhibition at 200 µg/disc (Escherichia coli)?
Answer: 8 mm

Question: And the zone of inhibition at 200 µg/disc (Bacillus subtilis [2])?
Answer: 8 mm

Question: And the zone of inhibition at 200 µg/disc (Pseudomonas aeruginosa)?
Answer: 8 mm

Question: With O=C(O)c1ccc([N+](=O)[O-])cc1Sc1nc2ccc(Cl)cc2c(=O)n1-c1ccccc1 as the molecule, how does the IC50 (Dihydrofolate reductase) read?
Answer: 10 µM

Question: What about the zone of inhibition at 200 µg/disc (Micrococcus luteus) of the same molecule?
Answer: 8 mm

Question: What about the MIC (Bacillus subtilis [4]) of the same molecule?
Answer: 4 µg/mL (≈ 8.81 µM)

Question: What about the zone of inhibition at 200 µg/disc (Staphylococcus aureus) of the same molecule?
Answer: 14 mm

Question: And the zone of inhibition at 200 µg/disc (Escherichia coli)?
Answer: 8 mm

Question: What about the zone of inhibition at 200 µg/disc (Bacillus subtilis [2]) of the same molecule?
Answer: 20 mm

Question: What about the zone of inhibition at 200 µg/disc (Pseudomonas aeruginosa) of the same molecule?
Answer: 8 mm

Question: What does the source list for Cc1ccc2nc(Sc3cc([N+](=O)[O-])ccc3C(=O)O)n(-c3ccccc3)c(=O)c2c1?
Answer: IC50 (Dihydrofolate reductase): 10 µM; zone of inhibition at 200 µg/disc (Micrococcus luteus): 8 mm; zone of inhibition at 200 µg/disc (Staphylococcus aureus): 8 mm; zone of inhibition at 200 µg/disc (Escherichia coli): 8 mm; zone of inhibition at 200 µg/disc (Bacillus subtilis [2]): 8 mm; zone of inhibition at 200 µg/disc (Pseudomonas aeruginosa): 8 mm

Question: For O=C(O)c1ccc([N+](=O)[O-])cc1Sc1nc2ccc(Cl)cc2c(=O)n1Cc1ccccc1, which IC50 (Dihydrofolate reductase) is on record?
Answer: 8 µM

Question: What about the zone of inhibition at 200 µg/disc (Micrococcus luteus) of the same molecule?
Answer: 8 mm

Question: What about the zone of inhibition at 200 µg/disc (Staphylococcus aureus) of the same molecule?
Answer: 8 mm

Question: What about the zone of inhibition at 200 µg/disc (Escherichia coli) of the same molecule?
Answer: 8 mm

Question: What about the zone of inhibition at 200 µg/disc (Bacillus subtilis [2]) of the same molecule?
Answer: 15 mm

Question: What about the zone of inhibition at 200 µg/disc (Pseudomonas aeruginosa) of the same molecule?
Answer: 8 mm
